Results taken from ChEMBL document CHEMBL1143146, “Multicomponent reactions in fungicide research: the discovery of mandipropamid” (2008).
Values after ≈ are worked out from the molar mass of the structure shown.

Legend:
[1] = test system: Plasmopara viticola; assay: Antifungal activity against Plasmopara viticola in grape downy mildew after 6 days; type: functional; conditions: 144 h
Summary of the method: (§1)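 Greenhouse trials on whole plants. Disease incidence read after incubation at 20 °C and 95% relative humidity: 4 days on tomato, 6 days on grape. Potency is given as EC80, the concentration in mg L-1 (ppm) giving 80% activity.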

[2] = test system: Phytophthora infestans; assay: Antifungal activity against Phytophthora infestans in tomato late blight after 4 days; type: functional; conditions: 96 h; summary of the method: as §1

| Compound | EC80 [1] | EC80 [2] |
| --- | --- | --- |
| C#CCOc1ccc(CCNC(=O)C(NS(=O)(=O)N(C)C)c2ccc(OC)cc2)cc1OC (stereo not given) | 34.9 µg/mL (≈ 73.4 µM) | 8 µg/mL (≈ 16.8 µM) |
| C#CCOc1ccc(CCNC(=O)C(NS(=O)(=O)N(C)C)c2ccc(C)c(C)c2)cc1OC (stereo not given) | 28.7 µg/mL (≈ 60.6 µM) | 12.2 µg/mL (≈ 25.8 µM) |
| C#CCOc1ccc(CCNC(=O)C(OCC#C)c2cc(Cl)cc(Cl)c2Cl)cc1OC (stereo not given) | 44.2 µg/mL (≈ 91.9 µM) | > 200 µg/mL |
| C#CCOc1ccc(CCNC(=O)C(OCC#C)c2ccc3c(c2)Cc2ccccc2-3)cc1OC (stereo not given) | 19.3 µg/mL (≈ 41.5 µM) | 4.8 µg/mL (≈ 10.3 µM) |
| C#CCOc1ccc(CCNC(=O)C(OCC#C)c2cccs2)cc1OC (stereo not given) | 1.4 µg/mL (≈ 3.65 µM) | 2.1 µg/mL (≈ 5.48 µM) |
| C#CCOc1ccc(CCNC(=O)C(OCC#C)c2cc(F)c(F)c(F)c2)cc1OC (stereo not given) | 19.7 µg/mL (≈ 45.7 µM) | 26.2 µg/mL (≈ 60.7 µM) |
| C#CCOc1ccc(CCNC(=O)C(NS(=O)(=O)N(C)C)c2ccc(SC)cc2)cc1OC (stereo not given) | 16.2 µg/mL (≈ 33 µM) | 34.9 µg/mL (≈ 71 µM) |
| C#CCOc1ccc(CCNC(=O)C(OCC#C)c2cccc(Cl)c2Cl)cc1OC (stereo not given) | 25.5 µg/mL (≈ 57.1 µM) | 168 µg/mL (≈ 377 µM) |
| C#CCOc1ccc(CCNC(=O)C(CC2=C(C)CCCC2(C)C)OCC#C)cc1OC (stereo not given) | 124 µg/mL (≈ 283 µM) | 51.4 µg/mL (≈ 117 µM) |
| C#CCOc1ccc(CCNC(=O)C(OCC#C)c2ccc(Br)cc2F)cc1OC (stereo not given) | 1.8 µg/mL (≈ 3.79 µM) | 5.3 µg/mL (≈ 11.2 µM) |
| C#CCOc1ccc(CCNC(=O)C(NS(=O)(=O)N(C)C)c2ccc(CC)cc2)cc1OC (stereo not given) | 5.1 µg/mL (≈ 10.8 µM) | 2.6 µg/mL (≈ 5.49 µM) |
| C#CCOc1ccc(CCNC(=O)C(NS(=O)(=O)N(C)C)c2cccc(C)c2)cc1OC (stereo not given) | 116 µg/mL (≈ 253 µM) | 150 µg/mL (≈ 326 µM) |
| C#CCOc1ccc(CCNC(=O)C(OCC#C)c2ccc(F)cc2)cc1OC (stereo not given) | 3.4 µg/mL (≈ 8.6 µM) | 1.8 µg/mL (≈ 4.55 µM) |
| C#CCOc1ccc(CCNC(=O)C(OCC#C)c2ccc(CC)cc2)cc1OC (stereo not given) | 3.1 µg/mL (≈ 7.64 µM) | 7.5 µg/mL (≈ 18.5 µM) |
| C#CCOc1ccc(CCNC(=O)C(OCC#C)c2ccc(F)cc2F)cc1OC (stereo not given) | 5 µg/mL (≈ 12.1 µM) | 4.6 µg/mL (≈ 11.1 µM) |
| C#CCOc1ccc(CCNC(=O)C(OCC#C)c2cccc(Br)c2)cc1OC (stereo not given) | 4.9 µg/mL (≈ 10.7 µM) | 4.9 µg/mL (≈ 10.7 µM) |
| C#CCOc1ccc(CCNC(=O)C(NS(=O)(=O)N(C)C)c2ccc(Br)cc2)cc1OC (stereo not given) | 39.4 µg/mL (≈ 75.1 µM) | 7.8 µg/mL (≈ 14.9 µM) |
| C#CCOc1ccc(CCNC(=O)C(COc2ccc(C)cc2)OCC#C)cc1OC (stereo not given) | 1.8 µg/mL (≈ 4.27 µM) | 0.1 µg/mL (≈ 0.237 µM) |
| C#CCOc1ccc(CCNC(=O)C(COc2ccc(Cl)cc2)OCC#C)cc1OC (stereo not given) | 0.6 µg/mL (≈ 1.36 µM) | 0.02 µg/mL (≈ 0.0453 µM) |
| C#CCOc1ccc(CCNC(=O)C(NS(=O)(=O)N(C)C)c2ccc(Cl)cc2)cc1OC (stereo not given) | 13.8 µg/mL (≈ 28.8 µM) | 10.6 µg/mL (≈ 22.1 µM) |

| Compound | EC80 [1] | EC80 [2] |
| --- | --- | --- |
| C#CCOc1ccc(CCNC(=O)C(OCC#C)c2cccc(F)c2)cc1OC (stereo not given) | 1.8 µg/mL (≈ 4.55 µM) | 10.2 µg/mL (≈ 25.8 µM) |
| C#CCOc1ccc(CCNC(=O)C(OCC#C)c2cccc(OC)c2)cc1OC (stereo not given) | 1.7 µg/mL (≈ 4.17 µM) | 46.2 µg/mL (≈ 113 µM) |
| C#CCOc1ccc(CCNC(=O)C(NS(=O)(=O)N(C)C)c2ccc(F)c(Cl)c2)cc1OC (stereo not given) | 59.8 µg/mL (≈ 120 µM) | 186 µg/mL (≈ 374 µM) |
| C#CCOc1ccc(CCNC(=O)C(NS(=O)(=O)N(C)C)c2ccc(F)c(F)c2)cc1OC (stereo not given) | 46.3 µg/mL (≈ 96.2 µM) | 110 µg/mL (≈ 228 µM) |
| C#CCOc1ccc(CCNC(=O)C(NS(=O)(=O)N(C)C)c2ccc(CCC)cc2)cc1OC (stereo not given) | 16.7 µg/mL (≈ 34.2 µM) | 3.1 µg/mL (≈ 6.36 µM) |
| C#CCOc1ccc(CCNC(=O)C(NS(=O)(=O)N(C)C)c2ccc(C(C)C)cc2)cc1OC (stereo not given) | 14.6 µg/mL (≈ 29.9 µM) | 26.2 µg/mL (≈ 53.7 µM) |
| C#CCOc1ccc(CCNC(=O)C(NS(=O)(=O)N(C)C)c2ccc(Cl)c(Cl)c2)cc1OC (stereo not given) | 51.5 µg/mL (≈ 100 µM) | 19.2 µg/mL (≈ 37.3 µM) |
| C#CCOc1ccc(CCNC(=O)C(OCC#C)c2ccccc2)cc1OC (stereo not given) | 1.3 µg/mL (≈ 3.44 µM) | 0.5 µg/mL (≈ 1.32 µM) |
| C#CCOc1ccc(CCNC(=O)C(NS(=O)(=O)N(C)C)c2ccc(F)cc2)cc1OC (stereo not given) | 78.3 µg/mL (≈ 169 µM) | 45.7 µg/mL (≈ 98.6 µM) |
| C#CCOc1ccc(CCNC(=O)C(OCC#C)C2CCCCC2)cc1OC (stereo not given) | 5.3 µg/mL (≈ 13.8 µM) | 47.6 µg/mL (≈ 124 µM) |
| C#CCOc1ccc(CCNC(=O)C(OCC#C)c2ccc(C)c(Cl)c2)cc1OC (stereo not given) | 1.5 µg/mL (≈ 3.52 µM) | 2.4 µg/mL (≈ 5.63 µM) |
| C#CCOc1ccc(CCNC(=O)C(OCC#C)c2ccc(C=C)cc2)cc1OC (stereo not given) | 2 µg/mL (≈ 4.96 µM) | 3.3 µg/mL (≈ 8.18 µM) |
| C#CCOc1ccc(CCNC(=O)C(OCC#C)c2ccc(Cl)c(Cl)c2)cc1OC (stereo not given) | 3.4 µg/mL (≈ 7.62 µM) | 4.8 µg/mL (≈ 10.8 µM) |
| C#CCOc1ccc(CCNC(=O)C(OCC#C)c2ccc(Br)cc2)cc1OC (stereo not given) | 2.6 µg/mL (≈ 5.7 µM) | 3.4 µg/mL (≈ 7.45 µM) |
| C#CCOc1ccc(CCNC(=O)C(OCC#C)c2ccc(C)cc2)cc1OC (stereo not given) | 5.2 µg/mL (≈ 13.3 µM) | 9.7 µg/mL (≈ 24.8 µM) |
| C#CCOc1ccc(CCNC(=O)C(OCC#C)c2ccc3c(c2)OCCO3)cc1OC (stereo not given) | 2.2 µg/mL (≈ 5.05 µM) | 16.7 µg/mL (≈ 38.3 µM) |
| C#CCOc1ccc(CCNC(=O)C(COCc2ccccc2)OCC#C)cc1OC (stereo not given) | 20.4 µg/mL (≈ 48.4 µM) | 0.3 µg/mL (≈ 0.712 µM) |
| C#CCOc1ccc(CCNC(=O)C(OCC#C)c2cccc(Cl)c2)cc1OC (stereo not given) | 2.4 µg/mL (≈ 5.83 µM) | 3.7 µg/mL (≈ 8.98 µM) |
| C#CCOc1ccc(CCNC(=O)C(NS(=O)(=O)N(C)C)c2ccc(C(F)(F)F)cc2)cc1OC (stereo not given) | 5.8 µg/mL (≈ 11.3 µM) | 3.4 µg/mL (≈ 6.62 µM) |
| C#CCOc1ccc(CCNC(=O)C(OCC#C)c2ccc(CCCC)cc2)cc1OC (stereo not given) | 10.4 µg/mL (≈ 24 µM) | 25.9 µg/mL (≈ 59.7 µM) |

| Compound | EC80 [1] | EC80 [2] |
| --- | --- | --- |
| C#CCOc1ccc(CCNC(=O)C(OCC#C)c2cccc(C(F)(F)F)c2)cc1OC (stereo not given) | 3.8 µg/mL (≈ 8.53 µM) | 5 µg/mL (≈ 11.2 µM) |
| C#CCOc1ccc(CCNC(=O)C(OCC#C)c2ccc(SC)cc2)cc1OC (stereo not given) | 5.3 µg/mL (≈ 12.5 µM) | 7.6 µg/mL (≈ 17.9 µM) |
| C#CCOc1ccc(CCNC(=O)C(NS(=O)(=O)N(C)C)c2ccc(OCC)cc2)cc1OC (stereo not given) | 35 µg/mL (≈ 71.5 µM) | 24.7 µg/mL (≈ 50.4 µM) |
| C#CCOc1ccc(CCNC(=O)C(Cc2ccc(Cl)cc2)OCC#C)cc1OC (stereo not given) | 18.6 µg/mL (≈ 43.7 µM) | 26.3 µg/mL (≈ 61.7 µM) |
| C#CCOc1ccc(CCNC(=O)C(OCC#C)c2ccc(C)c(C)c2)cc1OC (stereo not given) | 1.6 µg/mL (≈ 3.95 µM) | 3.2 µg/mL (≈ 7.89 µM) |
| C#CCOc1ccc(CCNC(=O)C(OCC#C)c2ccc(CCC)cc2)cc1OC (stereo not given) | 1.7 µg/mL (≈ 4.05 µM) | 4.4 µg/mL (≈ 10.5 µM) |
| C#CCOc1ccc(CCNC(=O)C(OCC#C)c2ccc(C(F)(F)F)cc2)cc1OC (stereo not given) | 11.6 µg/mL (≈ 26 µM) | 8 µg/mL (≈ 18 µM) |
| C#CCOc1ccc(CCNC(=O)C(OCC#C)c2ccccc2Cl)cc1OC (stereo not given) | > 200 µg/mL | 81.1 µg/mL (≈ 197 µM) |
| C#CCOc1ccc(CCNC(=O)C(OCC#C)c2ccc(COC)cc2)cc1OC (stereo not given) | 13.8 µg/mL (≈ 32.7 µM) | 2.6 µg/mL (≈ 6.17 µM) |
| C#CCOc1ccc(CCNC(=O)C(OCC#C)c2cc(C)cc(C)c2)cc1OC (stereo not given) | 56.4 µg/mL (≈ 139 µM) | 41.9 µg/mL (≈ 103 µM) |
| C#CCOc1ccc(CCNC(=O)C(NS(=O)(=O)N(C)C)c2ccccc2C)cc1OC (stereo not given) | > 200 µg/mL | > 200 µg/mL |
| C#CCOc1ccc(CCNC(=O)C(OCC#C)c2cccc(C)c2)cc1OC (stereo not given) | 1.7 µg/mL (≈ 4.34 µM) | 6.4 µg/mL (≈ 16.3 µM) |
| C#CCOc1ccc(CCNC(=O)C(OCC#C)c2ccc(OC)cc2)cc1OC (stereo not given) | 1.6 µg/mL (≈ 3.93 µM) | 2.3 µg/mL (≈ 5.64 µM) |
| C#CCOc1ccc(CCNC(=O)C(NS(=O)(=O)N(C)C)c2ccc(C)cc2)cc1OC (stereo not given) | 3.2 µg/mL (≈ 6.96 µM) | 2.5 µg/mL (≈ 5.44 µM) |
| C#CCOc1ccc(CCNC(=O)C(NS(=O)(=O)N(C)C)c2ccc(OC(F)(F)F)cc2)cc1OC (stereo not given) | 46.4 µg/mL (≈ 87.6 µM) | 18.8 µg/mL (≈ 35.5 µM) |
| C#CCOc1ccc(CCNC(=O)C(OCC#C)c2ccc(C(C)C)cc2)cc1OC (stereo not given) | 2.8 µg/mL (≈ 6.67 µM) | 6.1 µg/mL (≈ 14.5 µM) |
| C#CCOc1ccc(CCNC(=O)C(NS(=O)(=O)N(C)C)c2ccccc2)cc1OC (stereo not given) | 28.5 µg/mL (≈ 64 µM) | 81.2 µg/mL (≈ 182 µM) |
| C#CCOc1ccc(CCNC(=O)C(NS(=O)(=O)N(C)C)c2ccc(C(C)(C)C)cc2)cc1OC (stereo not given) | 20.2 µg/mL (≈ 40.3 µM) | 143 µg/mL (≈ 285 µM) |
| C#CCOc1ccc(CCNC(=O)C(OCC#C)c2cccnc2)cc1OC (stereo not given) | > 200 µg/mL | 186 µg/mL (≈ 492 µM) |
| C#CCOc1ccc(CCNC(=O)C(OCC#C)c2ccc(Cl)cc2)cc1OC (stereo not given) [MANDIPROPAMID] | 1.2 µg/mL (≈ 2.91 µM) | 0.1 µg/mL (≈ 0.243 µM) |
